Experimental findings from ChEMBL document CHEMBL1154647, “Synthesis, spectral characterization and biological evaluation of phosphorylated derivatives of galanthamine” (Eur J Med Chem, 2010) are described below.

Values after ≈ are worked out from the molar mass of the structure shown.

Assay [1] relates to Escherichia coli. The assay can be described thus: Antibacterial activity against Escherichia coli at 2 mg/mL after 18 hrs by disc diffusion assay. The assay is classed as functional. The settings on record: read-out: IZ. The procedure, abridged:
(§1)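 Bacteria were grown in nutrient broth at 37 °C for 18 h on a rotary shaker at 150 rpm. Compounds were dissolved in DMF. Nutrient agar plates were dried at 35–36 °C for about 30 min, and test strains were spread on the surface. Discs were applied, and plates were inverted and incubated at 37 °C. A DMF blank was run.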
In general terms: A growth-free zone around the sample is the usual read-out of agar diffusion tests.

The test system of assay [2] is Brain. In words: Antioxidant activity in Wistar rat brain assessed as catalase content. The format is functional.
Assay [3] deals with Brain. In words: Antioxidant activity in Wistar rat brain assessed as lipid peroxidation. The format is functional, tissue-based.
Assay [4] relates to Brain. In words: Antioxidant activity in Wistar rat brain assessed as inhibition of lipid peroxidation. The format is functional, tissue-based.
Assay [5] deals with Staphylococcus aureus. The assay can be described thus: Antibacterial activity against Staphylococcus aureus after 18 hrs. The assay is classed as functional.
The nature of assay [6]: Inhibition of superoxide dismutase in Wistar rat brain. The format is tissue-based.
Assay [7] deals with Escherichia coli. In words: Antibacterial activity against Escherichia coli after 18 hrs. The assay is classed as functional.
Assay [8] deals with Brain. In words: Antioxidant activity in Wistar rat brain assessed as reduction in glutathione content. The format is functional, tissue-based. In outline: (§2)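 Wistar rat brain was homogenised 1:40 (w/v) in 0.1 M phosphate buffer, pH 7.4, with 1 mM EDTA. Total glutathione (GSH + GSSG) and reduced GSH were assayed spectrophotometrically from optical density, using net rate against a standard-curve slope and intercept, times a dilution factor. Homogenate protein was measured by the Lowry method.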

Assay [9] concerns Brain. In words: Antioxidant activity in Wistar rat brain assessed as superoxide dismutase content. The format is functional.
Assay [10] concerns Escherichia coli. In words: Antibacterial activity against Escherichia coli at 1 mg/mL after 18 hrs by disc diffusion assay. The assay is classed as functional. The settings on record: read-out: IZ. The procedure, abridged:
as §1

For assay [11], the system named is Klebsiella pneumoniae. In words: Antibacterial activity against Klebsiella pneumoniae at 2 mg/mL after 18 hrs by disc diffusion assay. Conditions: read-out: IZ. The format is functional. The procedure, abridged: as §1
In another assay the target is T1, Catalase (Rattus norvegicus, UniProt P04762).
T1 sequence (P04762 whole entry): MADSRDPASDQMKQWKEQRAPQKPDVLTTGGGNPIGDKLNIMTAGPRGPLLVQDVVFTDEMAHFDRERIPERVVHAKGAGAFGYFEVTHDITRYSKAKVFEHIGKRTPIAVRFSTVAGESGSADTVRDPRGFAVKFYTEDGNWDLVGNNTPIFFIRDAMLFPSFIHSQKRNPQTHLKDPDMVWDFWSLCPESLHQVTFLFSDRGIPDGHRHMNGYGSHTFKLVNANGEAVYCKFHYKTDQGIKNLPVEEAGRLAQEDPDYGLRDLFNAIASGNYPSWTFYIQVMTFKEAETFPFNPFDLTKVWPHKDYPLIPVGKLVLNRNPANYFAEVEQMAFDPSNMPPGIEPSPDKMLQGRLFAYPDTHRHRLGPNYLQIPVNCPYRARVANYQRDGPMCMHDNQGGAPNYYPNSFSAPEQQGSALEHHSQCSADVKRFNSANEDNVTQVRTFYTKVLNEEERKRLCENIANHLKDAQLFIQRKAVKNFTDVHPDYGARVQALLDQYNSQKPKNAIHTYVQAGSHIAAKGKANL
The assay can be described thus: Inhibition of catalase in Wistar rat brain.

For assay [12], the system named is Bacillus subtilis. In words: Antibacterial activity against Bacillus subtilis at 1 mg/mL after 18 hrs by disc diffusion assay. The format is functional. The settings on record: read-out: IZ. The procedure, abridged:
as §1

Assay [13] deals with Brain. In words: Antioxidant activity in Wistar rat brain assessed as glutathione content. The format is functional. The procedure, abridged: as §2
Assay [14] has as its system Bacillus subtilis. The assay can be described thus: Antibacterial activity against Bacillus subtilis after 18 hrs. The assay is classed as functional.
Assay [15] relates to Klebsiella pneumoniae. The assay can be described thus: Antibacterial activity against Klebsiella pneumoniae after 18 hrs. The assay is classed as functional.
For assay [16], the system named is Staphylococcus aureus. The assay can be described thus: Antibacterial activity against Staphylococcus aureus at 2 mg/mL after 18 hrs by disc diffusion assay. The assay is classed as functional. The settings on record: read-out: IZ. The procedure, abridged: as §1
Assay [17] relates to Klebsiella pneumoniae. In words: Antibacterial activity against Klebsiella pneumoniae at 1 mg/mL after 18 hrs by disc diffusion assay. The assay is classed as functional. The settings on record: read-out: IZ. In outline: as §1
Assay [18] relates to Staphylococcus aureus. The assay can be described thus: Antibacterial activity against Staphylococcus aureus at 1 mg/mL after 18 hrs by disc diffusion assay. The format is functional. The settings on record: read-out: IZ. The procedure, abridged: as §1
For assay [19], the system named is Bacillus subtilis. The assay can be described thus: Antibacterial activity against Bacillus subtilis at 2 mg/mL after 18 hrs by disc diffusion assay. The assay is classed as functional. The settings on record: read-out: IZ. In outline: as §1

For `COc1ccc2c3c1O[C@H]1C[C@@H](O)C=C[C@@]31CCN(C)C2` [GALANTAMINE], the zone of inhibition at 2000 µg/mL in the assay on Escherichia coli [1] is 2.02 mm; with Klebsiella pneumoniae [11], 2.21 mm; in the assay on Staphylococcus aureus [16], 2.66 mm; with Bacillus subtilis [19], 2.25 mm. In addition, the Activity is 283.44 µg/mL with Brain [2], 70.7 µg/mL in the assay with Brain [3], 29.37 µg/mL in the assay with Brain [9] and 4.69 µg/mL with Brain [13]. For the same compound, the EC50 – broadly, the concentration that produces a half-maximal response – with Brain [4] was found to be 4.93 µg/mL (≈ 17.2 µM); in assay [6] it was 3.84 µg/mL (≈ 13.4 µM); in the assay with Brain [8] it was 4.21 µg/mL (≈ 14.7 µM); at Catalase, 5.06 µg/mL (≈ 17.6 µM). The MIC – broadly, the least concentration at which growth counts as inhibited – in the assay on Staphylococcus aureus [5] was 1 µg/mL (≈ 3.48 µM); against Escherichia coli [7], 0.7 µg/mL (≈ 2.44 µM); against Bacillus subtilis [14], 0.18 µg/mL (≈ 0.626 µM); against Klebsiella pneumoniae [15], 0.62 µg/mL (≈ 2.16 µM). Further, the zone of inhibition at 1000 µg/mL in the assay with Escherichia coli [10] was 1.47 mm; in the assay with Bacillus subtilis [12], 1.65 mm; in the assay with Klebsiella pneumoniae [17], 1.83 mm; in the assay on Staphylococcus aureus [18], 1.39 mm.
Regarding `COc1ccc2c3c1O[C@H]1C[C@@H](OP(=O)(SCCO)N(CCCl)CCCl)C=C[C@@]31CCN(C)C2` (stereo not given in full), the zone of inhibition at 2000 µg/mL is 2.21 mm in the assay on Escherichia coli [1], 6.46 mm with Klebsiella pneumoniae [11], 3.09 mm in the assay on Staphylococcus aureus [16] and 3.01 mm in the assay with Bacillus subtilis [19]. The Activity was found to be 285.32 µg/mL in the assay on Brain [2], 71.2 µg/mL in the assay with Brain [3], 29.55 µg/mL in the assay with Brain [9] and 4.92 µg/mL in the assay with Brain [13]. The EC50 worked out at 1.33 µg/mL (≈ 2.41 µM) in the assay with Brain [4], 1.62 µg/mL (≈ 2.94 µM) in [6], 1.11 µg/mL (≈ 2.01 µM) with Brain [8] and 1.67 µg/mL (≈ 3.03 µM) at Catalase. Moreover, the MIC worked out at 0.21 µg/mL (≈ 0.381 µM) in the assay on Staphylococcus aureus [5], 0.26 µg/mL (≈ 0.471 µM) against Escherichia coli [7], 0.13 µg/mL (≈ 0.236 µM) in the assay with Bacillus subtilis [14] and 0.59 µg/mL (≈ 1.07 µM) against Klebsiella pneumoniae [15]. The zone of inhibition at 1000 µg/mL in the assay on Escherichia coli [10] was 1.14 mm; with Bacillus subtilis [12] it was 1.72 mm; in the assay with Klebsiella pneumoniae [17], 2.08 mm; with Staphylococcus aureus [18], 1.53 mm.
In the case of `COc1ccc2c3c1O[C@H]1C[C@@H](OP(=O)(OP(=O)(O)O)N(CCCl)CCCl)C=C[C@@]31CCN(C)C2` (stereo not given in full), the zone of inhibition at 2000 µg/mL was 4.08 mm in the assay on Escherichia coli [1], 3.68 mm with Klebsiella pneumoniae [11], 4.65 mm in the assay on Staphylococcus aureus [16] and 4.49 mm in the assay with Bacillus subtilis [19]. Further, the Activity worked out at 278.33 µg/mL in the assay with Brain [2], 74.9 µg/mL in the assay on Brain [3], 28.14 µg/mL in the assay with Brain [9] and 4.72 µg/mL in the assay on Brain [13]. For the same compound, the EC50 turned out to be 1.98 µg/mL (≈ 3.47 µM) with Brain [4], 1.26 µg/mL (≈ 2.21 µM) in assay [6], 2.68 µg/mL (≈ 4.69 µM) with Brain [8] and 2.18 µg/mL (≈ 3.82 µM) on Catalase. The MIC against Staphylococcus aureus [5] is 0.38 µg/mL (≈ 0.665 µM); in the assay on Escherichia coli [7], 0.42 µg/mL (≈ 0.735 µM); against Bacillus subtilis [14], 0.16 µg/mL (≈ 0.28 µM); with Klebsiella pneumoniae [15], 0.48 µg/mL (≈ 0.84 µM). The zone of inhibition at 1000 µg/mL in the assay on Escherichia coli [10] worked out at 1.26 mm; in the assay on Bacillus subtilis [12], 2.09 mm; with Klebsiella pneumoniae [17] it was 1.39 mm; in the assay on Staphylococcus aureus [18] it was 1.72 mm.
In the case of `COc1ccc2c3c1O[C@H]1C[C@@H](OP(=O)(OCCO)Oc4ccc([N+](=O)[O-])cc4)C=C[C@@]31CCN(C)C2` (stereo not given in full), the zone of inhibition at 2000 µg/mL in the assay with Escherichia coli [1] was determined as 5.01 mm; in the assay on Klebsiella pneumoniae [11], 4.96 mm; with Staphylococcus aureus [16] it was 4.27 mm; in the assay on Bacillus subtilis [19], 3.71 mm. In addition, the Activity with Brain [2] was 286.43 µg/mL; with Brain [3], 72.1 µg/mL; in the assay on Brain [9], 29.41 µg/mL; with Brain [13], 5.21 µg/mL. Further, the EC50 in the assay with Brain [4] came to 3.17 µg/mL (≈ 5.95 µM); in assay [6], 3.28 µg/mL (≈ 6.16 µM); in the assay on Brain [8], 2.82 µg/mL (≈ 5.3 µM); on Catalase, 3.28 µg/mL (≈ 6.16 µM). For the same compound, the MIC in the assay on Staphylococcus aureus [5] came to 1.09 µg/mL (≈ 2.05 µM); against Escherichia coli [7] it was 0.67 µg/mL (≈ 1.26 µM); with Bacillus subtilis [14], 0.25 µg/mL (≈ 0.469 µM); in the assay on Klebsiella pneumoniae [15], 0.39 µg/mL (≈ 0.732 µM). Further, the zone of inhibition at 1000 µg/mL with Escherichia coli [10] was 1.53 mm; with Bacillus subtilis [12], 2.61 mm; with Klebsiella pneumoniae [17] it was 2.69 mm; in the assay on Staphylococcus aureus [18], 1.9 mm.
As to `COc1ccc2c3c1O[C@H]1C[C@@H](OP(=O)(NCCN)N(CCCl)CCCl)C=C[C@@]31CCN(C)C2` (stereo not given in full), the zone of inhibition at 2000 µg/mL in the assay on Escherichia coli [1] came out at 4.9 mm; in the assay on Klebsiella pneumoniae [11] it was 4.8 mm; with Staphylococcus aureus [16], 3.51 mm; with Bacillus subtilis [19], 3.9 mm. The Activity with Brain [2] is 285.48 µg/mL; with Brain [3], 72.5 µg/mL; with Brain [9], 30.29 µg/mL; in the assay on Brain [13] it was 4.84 µg/mL. The EC50 with Brain [4] was 2.88 µg/mL (≈ 5.4 µM); in assay [6], 2.77 µg/mL (≈ 5.19 µM); in the assay on Brain [8], 2.43 µg/mL (≈ 4.56 µM); at Catalase, 2.73 µg/mL (≈ 5.12 µM). The MIC with Staphylococcus aureus [5] came to 0.49 µg/mL (≈ 0.919 µM); in the assay on Escherichia coli [7], 0.55 µg/mL (≈ 1.03 µM); with Bacillus subtilis [14] it was 0.12 µg/mL (≈ 0.225 µM); in the assay on Klebsiella pneumoniae [15], 0.33 µg/mL (≈ 0.619 µM). For the same compound, the zone of inhibition at 1000 µg/mL in the assay with Escherichia coli [10] came out at 2.33 mm; in the assay with Bacillus subtilis [12], 1.57 mm; in the assay with Klebsiella pneumoniae [17] it was 2.89 mm; in the assay with Staphylococcus aureus [18], 2.35 mm.
